How the values were obtained:
Mus musculus [1] = experiment: Drug level in male wild type mouse treated with 500 mg/kg for 7 to 14 days dosed through vitamin E-deficient base diet by UPLC-ESI-QTOFMS method based metabolomics analysis; assay type: ADME, organism-based; design: dose 500 mg/kg; conditions: in vivo, po
Mus musculus [2] = experiment: Drug level in male PXR null mouse treated with 500 mg/kg for 7 to 14 days dosed through vitamin E-deficient base diet by UPLC-ESI-QTOFMS method based metabolomics analysis; assay type: ADME, organism-based; design: dose 500 mg/kg; conditions: in vivo, po
Mus musculus [3] = experiment: Drug level in male PXR-humanized mouse treated with 500 mg/kg for 7 to 14 days dosed through vitamin E-deficient base diet by UPLC-ESI-QTOFMS method based metabolomics analysis; assay type: ADME, organism-based; design: dose 500 mg/kg; conditions: in vivo, po
Cyp3a11 = experiment: Induction of Cyp3a11 gene expression in wild type mouse liver at 50 mg/kg dosed through gavage daily for 4 days by qPCR method; assay type: ADME, organism-based; design: dose 50 mg/kg; conditions: po, read-out: FC
Cyp2c55 = experiment: Induction of Cyp2c55 gene expression in wild type mouse liver at 50 mg/kg dosed through gavage daily for 4 days by qPCR method; assay type: ADME, organism-based; design: dose 50 mg/kg; conditions: po, read-out: FC
[4] = target: T1, PXR (Nuclear receptor subfamily 1 group I member 2) (Mus musculus, UniProt O54915); experiment: Activation of mouse PXR expressed in human HepG2 cells at 10 uM after 24 hrs by firefly luciferase DR3 reporter gene assay; assay type: ADME, cell-based; conditions: human HepG2 cells expressing mouse PXR, read-out: FC
T1 sequence (O54915 whole entry): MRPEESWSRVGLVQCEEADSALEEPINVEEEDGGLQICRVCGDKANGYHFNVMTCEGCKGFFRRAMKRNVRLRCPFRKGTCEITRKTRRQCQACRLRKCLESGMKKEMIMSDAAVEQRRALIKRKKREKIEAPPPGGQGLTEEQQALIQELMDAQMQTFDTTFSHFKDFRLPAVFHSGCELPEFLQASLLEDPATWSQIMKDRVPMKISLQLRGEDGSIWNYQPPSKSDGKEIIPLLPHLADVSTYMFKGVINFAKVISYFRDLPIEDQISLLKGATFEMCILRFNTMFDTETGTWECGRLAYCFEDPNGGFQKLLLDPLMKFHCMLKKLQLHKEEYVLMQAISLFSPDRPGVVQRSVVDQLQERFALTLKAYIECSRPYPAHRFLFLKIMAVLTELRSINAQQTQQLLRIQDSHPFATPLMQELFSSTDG
Procedure, shortened: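 HepG2 cells grown in DMEM + 10% FBS were transfected with 10 ng mouse PXR, 100 ng DR3 firefly luciferase reporter and 2 ng Renilla pRL-SV40. Compound in DMSO was added 24 h after transfection and left for 24 h. Dual luciferase was then read, firefly normalized to Renilla per well, and expressed as fold over DMSO control.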

Ugt1a10 [5] = experiment: Induction of Ugt1a10 gene expression in wild type mouse liver at 50 mg/kg dosed through gavage daily for 4 days by qPCR method; assay type: ADME, organism-based; design: dose 50 mg/kg; conditions: po, read-out: FC
Cyp2c29 [6] = experiment: Induction of Cyp2c29 gene expression in wild type mouse liver at 50 mg/kg dosed through gavage daily for 4 days by qPCR method; assay type: ADME, organism-based; design: dose 50 mg/kg; conditions: po, read-out: FC
Mus musculus [7] = experiment: Reduction in Ugt1a6b gene expression in wild type mouse liver at 50 mg/kg dosed through gavage daily for 4 days by qPCR method; assay type: ADME, organism-based; design: dose 50 mg/kg; conditions: in vivo, po, 96 h
Ugt1a10 [8] = experiment: Induction of Ugt1a10 gene expression in PXR null mouse liver at 50 mg/kg dosed through gavage daily for 4 days by qPCR method; assay type: ADME, organism-based; design: dose 50 mg/kg; conditions: po, read-out: FC
Ugt2b5 = experiment: Induction of Ugt2b5 gene expression in wild type mouse liver at 50 mg/kg dosed through gavage daily for 4 days by qPCR method; assay type: ADME, organism-based; design: dose 50 mg/kg; conditions: po, read-out: FC
Mus musculus [9] = experiment: Reduction in Ugt1a6b gene expression in PXR-humanized mouse liver at 10 mg/kg dosed through gavage daily for 4 days by qPCR method; conditions: in vivo, po, 96 h
Cyp2b10 = experiment: Induction of Cyp2b10 gene expression in wild type mouse liver at 50 mg/kg dosed through gavage daily for 4 days by qPCR method; assay type: ADME, organism-based; design: dose 50 mg/kg; conditions: po, read-out: FC
Ugt1a1 = experiment: Induction of Ugt1a1 gene expression in wild type mouse liver at 50 mg/kg dosed through gavage daily for 4 days by qPCR method; assay type: ADME, organism-based; design: dose 50 mg/kg; conditions: po, read-out: FC
Ugt1a9 = experiment: Induction of Ugt1a9 gene expression in wild type mouse liver at 50 mg/kg dosed through gavage daily for 4 days by qPCR method; assay type: ADME, organism-based; design: dose 50 mg/kg; conditions: po, read-out: FC
Mus musculus [10] = experiment: Reduction in Ugt1a6a gene expression in PXR-humanized mouse liver at 10 mg/kg dosed through gavage daily for 4 days by qPCR method; conditions: in vivo, po, 96 h
Cyp2c29 [11] = experiment: Induction of Cyp2c29 gene expression in male PXR null mouse liver at 50 mg/kg dosed through gavage daily for 4 days by qPCR method; conditions: po, read-out: FC
Ugt2b34 = experiment: Induction of Ugt2b34 gene expression in wild type mouse liver at 50 mg/kg dosed through gavage daily for 4 days by qPCR method; assay type: ADME, organism-based; design: dose 50 mg/kg; conditions: po, read-out: FC

SMILES | Drug metabolism (Mus musculus [1]) | Drug metabolism (Mus musculus [2]) | Drug metabolism (Mus musculus [3]) | fold induction at 96 h (Cyp3a11) | fold induction at 96 h (Cyp2c55) | fold induction at 24 h, 10 µM [4] | fold induction at 96 h (Ugt1a10 [5]) | fold induction at 96 h (Cyp2c29 [6]) | fold change (FC) (Mus musculus [7]) | fold induction at 96 h (Ugt1a10 [8]) | fold induction at 96 h (Ugt2b5) | fold change (FC) (Mus musculus [9]) | fold induction at 96 h (Cyp2b10) | fold induction at 96 h (Ugt1a1) | fold induction at 96 h (Ugt1a9) | fold change (FC) (Mus musculus [10]) | fold induction at 96 h (Cyp2c29 [11]) | fold induction at 96 h (Ugt2b34)
CN1CC(=O)NC1=N [CREATININE] | metabolite_detected | metabolite_detected | metabolite_detected |  |  |  |  |  |  |  |  |  |  |  |  |  |  | 
CC(=O)[C@H]1[C@H](C#N)C[C@H]2[C@@H]3CC=C4C[C@@H](O)CC[C@]4(C)[C@H]3CC[C@@]21C [PREGNENOLONE CARBONITRILE] |  |  |  | 20.9 | 303 | 9.5 | 2.8 | 9.2 | 1.3 | 1.8 | 1.4 | 1.8 | 160 | 3.1 | 9.4 | 2 | 1.6 | 3.2
